Laboratory results as given in ChEMBL document CHEMBL1148959, “Annoglabayin, a novel dimeric kaurane diterpenoid, and apoptosis in Hep G2 cells of annomontacin from the fruits of Annona glabra” (2004).

Experiments:
Type in all cases: functional
HepG2 [1] = assay: Cell cycle arrest in human HepG2 cells assessed as accumulation at S phase at 75 uM after 24 hrs using propidium iodide staining by FACS
Summary of the method: (§1)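 Hep G2 cells seeded at 5 × 10^5 per 60 mm dish 48 h ahead in DMEM with 10% FCS and antibiotics. Exposed 24 h; compound from DMSO stock diluted in medium. Adherent and floating cells pooled, fixed in PBS-MeOH (1:2) at 4 °C ≥18 h, then stained 30 min at room temperature in the dark with 50 µg/mL PI plus 50 µg/mL RNaseA. Flow cytometry at 488 nm excitation, emission >580 nm, doublets gated out; subG1 taken as the subdiploid fraction.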

HepG2 [2] = assay: Effect on morphology in human HepG2 cells assessed as low cellular shape change at 100 uM after 9 hrs by FACS
Summary of the method: (§2)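 Hep G2 cells in DMEM/10% FCS were treated with or without 100 µM for 3, 6, 9 or 24 h, then trypsinized. Forward scatter (size) and side scatter (granularity) were read by flow cytometry. Normal versus low shape change was expressed as a percentage after gating out cellular debris. At least three runs; a representative run is shown.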

HepG2 [3] = assay: Cell cycle arrest in human HepG2 cells assessed as accumulation at S phase at 50 uM after 24 hrs using propidium iodide staining by FACS; summary of the method: as §1
HepG2 [4] = assay: Cell cycle arrest in human HepG2 cells assessed as accumulation at G1 phase at 75 uM after 24 hrs using propidium iodide staining by FACS; summary of the method: as §1
HepG2 [5] = assay: Cell cycle arrest in human HepG2 cells assessed as accumulation at G1 phase at 50 uM after 24 hrs using propidium iodide staining by FACS; summary of the method: as §1
HepG2 [6] = assay: Induction of apoptosis in human HepG2 cells assessed as cellular membrane damage at 100 uM after 24 hrs using propidium iodide staining by FACS
Summary of the method: (§3)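 Treated or untreated for 3, 6, 9 or 24 h at 100 µM, Hep G2 cells were trypsinized and stained 10 min with 5 µg/mL PI. Argon laser excitation at 488 nm, emission >580 nm, ≥10 000 cells counted. Cells were classed as intact or membrane-damaged after gating out debris. At least three runs; a representative run is shown.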

HepG2 [7] = assay: Induction of early apoptosis in human HepG2 cells assessed as number of cells with decreased mitochondrial transmembrane potential at 100 uM after 9 hrs using rhodamine 123 staining by FACS
Summary of the method: (§4)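 Hep G2 cells seeded 5 × 105 per 60 mm dish 48 h ahead in DMEM with 10% FCS, penicillin, streptomycin and amphotericin B. Compound diluted into medium from a 200 mM DMSO stock and applied for 3, 6, 9 or 24 h; untreated cells as control. Medium then replaced with 5 µM rhodamine 123 for 30 min in the dark. Cells trypsinized and mean rhodamine 123 fluorescence read by flow cytometry. Run at least three times, with a representative experiment shown.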

HepG2 [8] = assay: Induction of early apoptosis in human HepG2 cells assessed as number of cells with decreased mitochondrial transmembrane potential at 100 uM after 3 hrs using rhodamine 123 staining by FACS; summary of the method: as §4
HepG2 [9] = assay: Effect on morphology in human HepG2 cells assessed as low cellular shape change at 100 uM after 3 hrs by FACS; summary of the method: as §2
HepG2 [10] = assay: Induction of apoptosis in human HepG2 cells assessed as cellular membrane damage at 100 uM after 6 hrs using propidium iodide staining by FACS; summary of the method: as §3
HepG2 [11] = assay: Effect on morphology in human HepG2 cells assessed as low cellular shape change at 100 uM after 24 hrs by FACS; summary of the method: as §2
HepG2 [12] = assay: Cell cycle arrest in human HepG2 cells assessed as accumulation at S phase at 100 uM after 24 hrs using propidium iodide staining by FACS; summary of the method: as §1
HepG2 [13] = assay: Induction of apoptosis in human HepG2 cells assessed as cellular membrane damage at 100 uM after 3 hrs using propidium iodide staining by FACS; summary of the method: as §3
HepG2 [14] = assay: Cell cycle arrest in human HepG2 cells assessed as accumulation at G1 phase at 100 uM after 24 hrs using propidium iodide staining by FACS; summary of the method: as §1
HepG2 [15] = assay: Cell cycle arrest in human HepG2 cells assessed as accumulation at subG1 phase at 75 uM after 24 hrs using propidium iodide staining by FACS; summary of the method: as §1
HepG2 [16] = assay: Cell cycle arrest in human HepG2 cells assessed as accumulation at G2M phase at 100 uM after 24 hrs using propidium iodide staining by FACS; summary of the method: as §1
HepG2 [17] = assay: Induction of early apoptosis in human HepG2 cells assessed as number of cells with decreased mitochondrial transmembrane potential at 100 uM after 6 hrs using rhodamine 123 staining by FACS; summary of the method: as §4
HepG2 [18] = assay: Cell cycle arrest in human HepG2 cells assessed as accumulation at G2M phase at 75 uM after 24 hrs using propidium iodide staining by FACS; summary of the method: as §1
HepG2 [19] = assay: Induction of apoptosis in human HepG2 cells assessed as cellular membrane damage at 100 uM after 9 hrs using propidium iodide staining by FACS; summary of the method: as §3
HepG2 [20] = assay: Cell cycle arrest in human HepG2 cells assessed as accumulation at subG1 phase at 25 uM after 24 hrs using propidium iodide staining by FACS; summary of the method: as §1
HepG2 [21] = assay: Effect on morphology in human HepG2 cells assessed as low cellular shape change at 100 uM after 6 hrs by FACS; summary of the method: as §2
HepG2 [22] = assay: Cell cycle arrest in human HepG2 cells assessed as accumulation at S phase at 25 uM after 24 hrs using propidium iodide staining by FACS; summary of the method: as §1
HepG2 [23] = assay: Cell cycle arrest in human HepG2 cells assessed as accumulation at G2M phase at 25 uM after 24 hrs using propidium iodide staining by FACS; summary of the method: as §1
HepG2 [24] = assay: Cell cycle arrest in human HepG2 cells assessed as accumulation at subG1 phase at 50 uM after 24 hrs using propidium iodide staining by FACS; summary of the method: as §1
HepG2 [25] = assay: Cell cycle arrest in human HepG2 cells assessed as accumulation at G1 phase at 25 uM after 24 hrs using propidium iodide staining by FACS; summary of the method: as §1
HepG2 [26] = assay: Cell cycle arrest in human HepG2 cells assessed as accumulation at G2M phase at 50 uM after 24 hrs using propidium iodide staining by FACS; summary of the method: as §1
HepG2 [27] = assay: Induction of early apoptosis in human HepG2 cells assessed as number of cells with decreased mitochondrial transmembrane potential at 100 uM after 24 hrs using rhodamine 123 staining by FACS; summary of the method: as §4
HepG2 [28] = assay: Cell cycle arrest in human HepG2 cells assessed as accumulation at subG1 phase at 100 uM after 24 hrs using propidium iodide staining by FACS; summary of the method: as §1

In the case of `CCCCCCCCCCCC[C@H](O)[C@@H]1CC[C@@H]([C@@H](O)CCCCCCC(O)CCCCC[C@@H](O)CC2=C[C@H](C)OC2=O)O1` (stereo partly drawn) [ANNOMONTACIN], the Activity (HepG2 [1]) is reported as 35.9%, the Activity (HepG2 [2]) is reported as 75.4% and the Activity (HepG2 [3]) is reported as 37.1%. For the same compound, the Activity (HepG2 [4]) was 54.3%, the Activity (HepG2 [5]) was 54.6% and the Activity (HepG2 [6]) was 69.5%. The Flu intensity (HepG2 [7]) was 213, the Flu intensity (HepG2 [8]) was 367 and the Activity (HepG2 [9]) was 40.1%. The Activity (HepG2 [10]) was 6.9%, the Activity (HepG2 [11]) was 80.1% and the Activity (HepG2 [12]) was 32.9%. The Activity (HepG2 [13]) was 7.1%, the Activity (HepG2 [14]) was 56.7% and the Activity (HepG2 [15]) was 50.7%. The Activity (HepG2 [16]) was 10.4%, the Flu intensity (HepG2 [17]) was 241 and the Activity (HepG2 [18]) was 9.8%. It also gave an Activity (HepG2 [19]) of 32.4%, an Activity (HepG2 [20]) of 4.4% and an Activity (HepG2 [21]) of 50.5%. It also gave an Activity (HepG2 [22]) of 39.1%, an Activity (HepG2 [23]) of 10.8% and an Activity (HepG2 [24]) of 12.2%. The Activity (HepG2 [25]) was 50.2%, the Activity (HepG2 [26]) was 8.3% and the Flu intensity (HepG2 [27]) was 75. The Activity (HepG2 [28]) was 58.3%.
